Screens deposited in PubChem BioAssay by several laboratories.
In the library only some 3.3% were active in any assay of this set; here they are far more common.
NRP1-CendR mod = modulators of CendR peptide binding to human neuropilin-1; O14786; inhibition, % at 25 µM; FAM-RPARPAR peptide binding to NRP-1, fluorescence polarization; actives 0.85% (n = 360,000);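 active means inhibition or corrected inhibition above about 18%, plus a signal ratio from 0.5 to 1.5, limit read from the data, passing the limit was not always enough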
Target sequence (O14786 whole entry, looked up): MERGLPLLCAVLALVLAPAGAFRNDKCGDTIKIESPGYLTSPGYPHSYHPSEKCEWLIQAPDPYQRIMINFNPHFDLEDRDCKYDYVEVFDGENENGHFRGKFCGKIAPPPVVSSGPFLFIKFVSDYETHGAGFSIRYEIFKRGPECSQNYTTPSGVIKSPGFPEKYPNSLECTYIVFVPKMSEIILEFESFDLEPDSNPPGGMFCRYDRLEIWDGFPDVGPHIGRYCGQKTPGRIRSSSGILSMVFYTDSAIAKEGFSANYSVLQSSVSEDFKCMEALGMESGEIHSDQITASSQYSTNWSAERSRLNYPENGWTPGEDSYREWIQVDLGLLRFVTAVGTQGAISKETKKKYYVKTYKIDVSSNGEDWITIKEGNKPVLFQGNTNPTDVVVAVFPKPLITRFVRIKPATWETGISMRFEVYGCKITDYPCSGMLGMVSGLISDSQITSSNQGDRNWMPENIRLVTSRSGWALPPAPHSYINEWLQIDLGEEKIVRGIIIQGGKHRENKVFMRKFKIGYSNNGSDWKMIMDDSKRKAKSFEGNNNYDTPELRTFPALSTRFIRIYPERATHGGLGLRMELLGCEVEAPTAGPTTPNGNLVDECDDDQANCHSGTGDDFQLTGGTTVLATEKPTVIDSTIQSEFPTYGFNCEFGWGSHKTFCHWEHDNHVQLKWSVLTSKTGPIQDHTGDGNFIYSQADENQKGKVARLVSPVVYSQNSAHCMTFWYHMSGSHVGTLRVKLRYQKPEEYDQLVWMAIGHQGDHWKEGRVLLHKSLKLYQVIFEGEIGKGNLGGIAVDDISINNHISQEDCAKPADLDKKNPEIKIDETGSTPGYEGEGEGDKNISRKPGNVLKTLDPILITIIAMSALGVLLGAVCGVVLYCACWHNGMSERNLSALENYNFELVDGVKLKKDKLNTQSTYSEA
sPLA2-III inh = Blocks human group III sPLA2 activity | QFRET BODIPY PC-A2 liposome hydrolysis, fluorescence | inhibition, % at 12.2 µM | actives 0.56% (n = 370,000);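 active means inhibition above mean plus 3 SD of compounds lying within the high and low control bounds, cut at about 19% in these data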;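 further: 0% = median of test compound wells and 100% = no enzyme DMSO wells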
HTR2A ag = activates the mouse 5-HT2A serotonin receptor; P35363; CHO-K1 mHTR2A beta-arrestin complementation, luminescence; percent of 30 µM serotonin response; activation, % at 7.6 µM; actives 0.66% (n = 360,000);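 active means activation above a run cutoff, the mean activation of all tested compounds plus 3 SD, cut at about 14% in these data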;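 further: 0% = plate median of compound wells and 100% = 30 µM serotonin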
PfM18AAP inh-1 = blocks P. falciparum M18 aspartyl aminopeptidase. AID 1822. actives 1.2% (n = 290,000). inhibition, % at 7.35 µM. recombinant PfM18AAP, H-Glu-NHMec fluorogenic cleavage;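 active means inhibition above the campaign mean inhibition over all tested compounds plus 3 SD, cut at about 28% in these data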;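 further: 0% = plate median of test compound wells and 100% = 2 mM ZnCl2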
Lipid droplet = hepatic lipid droplet formation modulation. AML12 mouse hepatocytes, oleate lipid droplets, BODIPY imaging. actives 0.4% (n = 240,000). inhibition, % at 6.5 µM;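 active means lipid droplet intensity inhibited by at least 50%, with more than 500 cells counted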
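Test system: AML12 hepatocytes (mouse); reagent: oleate loading, 100 µM; dosing: one dose, 6.5 µM compound; incubation: overnight exposure; signal: fluorescence imaging, 20x objective, two fields per well; read-out basis: % inhibition of corrected integrated BODIPY droplet signal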
Arrestin-AP2 inh = inhibitors of human beta-arrestin and AP2 interaction; FITC-arrestin peptide / GST-AP2 beads, flow cytometry; AP2 beta2 appendage carries R879A mutation; inhibition, % at 10 µM; actives 0.31% (n = 340,000);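 active means inhibition above a set limit, near 3 SD of compounds lacking own fluorescence, cut at about 54% in these data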;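 further: plate controls were DMSO wells for no effect and 5 µM unlabelled arrestin peptide for full effect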
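System: GST-AP2 R879A glutathione beads. Medium: PBS with 0.05% Tween 20 and 0.1% BSA. Also added: FITC-arrestin peptide, 50 nM. Incubation: 12 min plus 1 h, RT. Measured by: high-throughput flow cytometry of beads, ex 488, em 535 nm. Evaluation: percent drop in bead-associated FITC signal.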
PfM18AAP inh-2 = confirmation of Plasmodium falciparum M18 aspartyl aminopeptidase inhibitors. inhibition, % at 7.35 µM. recombinant PfM18AAP, H-Glu-NHMec fluorogenic cleavage. shares compounds with PfM18AAP inh-1. actives 28% (n = 2,400);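 active means mean inhibition over replicate wells above the hit cutoff set for the earlier primary screen, cut at about 29% in these data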;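 further: 0% = median of test compound wells and 100% = 2 mM ZnCl2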
CTSL1 confirm = Cathepsin L (human) inhibition, confirmation; shares compounds with PfM18AAP inh-1; purified cathepsin L1, Z-Leu-Arg-MCA fluorescence; inhibition, % at 5.96 µM; 2,400 tested, under 10 active; AID 2178;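 active means average inhibition across replicates above the hit cutoff set in the earlier primary screen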;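 further: 0% = median of test compound wells and 100% = Z-Phe-Ala-diazomethylketone 1 µM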
Starred values were filed as active, the others as inactive; . = not tested or not shown.

SMILES | NRP1-CendR mod | sPLA2-III inh | HTR2A ag | PfM18AAP inh-1 | Lipid droplet | Arrestin-AP2 inh | PfM18AAP inh-2 | CTSL1 confirm
COc1ccccc1NC(=O)OC1CC2CC1[C@H]1CCCCN1[C@H]2C (stereo not given in full) | . | 6 | . | . | . | . | . | .
Cc1ccc(SCC(=O)NC(=O)NCCC(C)C)c(C)c1 | 0 | -3 | 3 | -4 | -3 | 5 | . | .
CCN(CCCNC(=O)CCNC(=O)Cn1cnc2ccccc2c1=O)c1cccc(C)c1 | -5 | -1 | 3 | 53* | 3 | 9 | -25 | -2
O=C(COc1ccc(Cl)cc1)Nc1nc(-c2ccncc2)cs1 | -5 | -1 | 2 | 35* | -4 | -7 | -28 | 4
Cc1ccc(/C=C(\NC(=O)c2ccc(C)cc2)C(=O)NCCCn2ccnc2)cc1 | -9 | -12 | -2 | -3 | 14 | -3 | . | .
CC[n+]1c(C=C2C=C(C)OC(C)=C2)sc2ccccc21 | -17 | 1 | 4 | 3 | 2 | 8 | . | .
O=C(NNc1nc2ccccc2s1)c1ccccc1F | -2 | 11 | -2 | 47* | . | 19 | -5 | 6
O=C(CSc1nnc(-c2ccncc2)o1)Nc1nncs1 | 2 | 2 | 0 | 19 | -8 | 2 | . | .
S=c1[nH]nc(Cn2cnc3ccccc32)n1-c1ccccc1 | 2 | 1 | 5 | 42* | -1 | -7 | -9 | 0
Cc1cccc2sc(NNC(=O)C3COc4ccccc4O3)nc12 (stereo not given) | -4 | 13 | 0 | 36* | 0 | 3 | -23 | 2
CC(C)c1cc(C(=O)N2CCCC(C(=O)c3ccc4ccccc4c3)C2)on1 (stereo not given) | -15 | -13 | -5 | -1 | -14 | 9 | . | .
O=C(/C=C/c1ccccc1)NC(=S)NNC(=O)Cc1cccs1 | -5 | 16 | 4 | 13 | -1 | -7 | . | .
COCc1[nH]nc2c1C(c1ccc3c(c1)OCO3)N(Cc1ccccc1)C2=O (stereo not given) | . | -8 | . | . | . | . | . | .
O=C(CCc1nnc2ccc(NCc3ccco3)nn12)Nc1ccccc1F | 12 | 3 | 0 | 48* | 11 | 2 | -21 | -1
c1ccc(Nc2nc(N3CCOCC3)nc(N3CCOCC3)n2)cc1 | 12 | 2 | 3 | -2 | 31 | -6 | . | .
CC(C)c1cc2c(c(O)c1O)[C@@]13CCCC(C)(C)C1CC2OC3=O (stereo not given in full) | -1 | 7 | -4 | 68* | -8 | 11 | 48* | -4
NC(=O)Cn1cc(/C=N/NC(=O)c2ccc(Cn3cc(Cl)cn3)o2)c(-c2ccccc2)n1 | -1 | 1 | -1 | 2 | 22 | 12 | . | .
COc1ccc(/C=N/N2C(=O)CSC2=S)cc1 | -15 | 2 | -4 | 49* | 9 | 25 | -5 | 2
Cc1ccc(NC(=O)CSc2ccc(-c3ccccn3)nn2)cc1 | -10 | -1 | 3 | -3 | 12 | 24 | . | .
Cc1ccc2oc(=O)c(/C=C(\O)C(C)(C)C)nc2c1 | 5 | -5 | 0 | 23 | -9 | 7 | . | .
O=C(CN1C(=O)NC2(CCCC2)C1=O)OCc1ccccc1F | 10 | 5 | 0 | . | . | -8 | . | .
COC(=O)C1=C(C)N(Cc2ccccc2C(F)(F)F)C(=NCc2ccc(OC)cc2)NC1c1ccc(F)cc1 (stereo not given) | . | -10 | . | . | . | . | . | .
O=C(Cc1ccc(Cl)cc1)NNC(=S)NC(=O)c1cccnc1 | 7 | 8 | 0 | 50* | -2 | 0 | -16 | 3
CN(C)c1ccc(C(=S)NC2CCCCC2)cc1 | -7 | 14 | 5 | 33* | 11 | 38 | 5 | 2
Cc1cc(-c2ccc(/C=N/n3cnnc3)o2)c(C)c([N+](=O)[O-])c1 | -4 | 3 | -2 | 43* | 13 | -4 | -12 | 3
SMILES | NRP1-CendR mod | sPLA2-III inh | HTR2A ag | PfM18AAP inh-1 | Lipid droplet | Arrestin-AP2 inh | PfM18AAP inh-2 | CTSL1 confirm
COc1ccccc1NS(=O)(=O)c1ccc(NC(C)=O)cc1 | 1 | -2 | -2 | 68* | 4 | 2 | -51 | -2
CCOC(=O)C[C@H]1c2ccc(C(F)(F)F)cc2S(=O)(=O)N1C1CCCC1 | 8 | 2 | -2 | . | . | -2 | . | .
CC(C)(C)c1cc(C(=S)N2CCN(CCO)CC2)cc(C(C)(C)C)c1O | -10 | 8 | -2 | 36* | -3 | 0 | -7 | 2
CCc1cccc(CC)c1NC(=O)c1cccc(NC(=O)c2ccccc2)c1 | -5 | -15 | 4 | -10 | . | 15 | . | .
Cn1c(CSc2ncn[nH]2)nc2ccccc21 | -9 | -2 | -5 | 53* | . | 9 | 10 | -5
C=CCc1cccc(C=Nc2ccc(Br)cc2)c1O | -10 | 7 | 2 | 3 | 19 | 10 | . | .
CCCc1c(Cc2cccc(F)c2)ncn1Cc1cccc(-c2ccccc2)c1 | -10 | -4 | -5 | . | . | . | . | .
Cc1ccccc1N=Nc1c(N)[nH]n(-c2ccccc2)c1=O | . | 9 | . | . | . | . | . | .
Cc1ccc(NC(=O)N2CCCC2C(=O)Nc2ccc(-n3cnnn3)c(C)c2)cc1 (stereo not given) | 3 | -9 | 0 | -3 | 12 | 4 | . | .
NC(=S)NNC(=O)COc1ccccc1O | -11 | 4 | -2 | 37* | 0 | -2 | 39* | -2
CC(C)(C)C(=O)C(Oc1cccc2nonc12)n1cncn1 (stereo not given) | 10 | 7 | 1 | 50* | . | -35 | -34 | 0
COc1ccc(/C=N/Nc2nnc(C)n2N)cc1OC(C)=O | 1 | 1 | -2 | 34* | . | 6 | -39 | 1
COCCCNC(=O)C[C@H]1C[C@@]2(C(=O)OC)C(=C[C@H](C3CCCC3)O[C@@H]2C)N(Cc2ccco2)C1=O | . | 3 | . | . | . | . | . | .
COC(=O)c1ccc2nc(-c3ccc(C)cc3)c(Cc3ccccc3)n2c1 | . | -14 | . | . | . | . | . | .
O=C(N/N=C/c1c[nH]c2ccccc12)c1ccc(O)c(O)c1 | -31 | 6 | -4 | 70* | 4 | 36 | 50* | 2
COC(=O)[C@@]1(Cc2ccc(F)cc2)[C@H]2c3cc(C(=O)N4CCCC4)n(CCc4ccc(O)c(O)c4)c3C[C@H]2CN1C(=O)c1ccccc1 | . | . | . | 75* | -11 | . | 49* | 4
COC(=O)c1ccccc1NCc1cc(=O)oc2cc(O)c(O)cc12 | -52 | 13 | 5 | 34* | -7 | 9 | -5 | 8
COc1ccc(OC)c(CN2C(=O)CCCC2(C)c2nnnn2C2CCCC2)c1 (stereo not given) | . | -7 | . | . | . | . | . | .
CCN1/C(=C/c2cc[n+](CCCS(=O)(=O)[O-])c3ccccc23)Sc2ccccc21 | -65 | 4 | 2 | 33* | 0 | 25 | -45 | -2
O=C(O)Cc1sc(Nc2ccc(Cl)cc2)nc1-c1cccs1 | . | 13 | . | 33* | 16 | 0 | -30 | 1
CN1/C(=C\C(=O)CSc2ncn[nH]2)C(C)(C)c2ccccc21 | -16 | -4 | 1 | 66* | 0 | -16 | 16 | 2
COc1ccc(N2C(=O)/C(=C/N(C)C)NC2=S)cc1 | 7 | 1 | 3 | 80* | 2 | 2 | 69* | 6
CCC(/C=C1\Sc2ccc(OC)cc2N1CCO)=C\c1sc2ccc(OC)cc2[n+]1CCO | -20 | -5 | -7 | 34* | -2 | 77* | -4 | 4
